Shown are actives, neighbours in structure and some others; about 3.3% of the full set was active somewhere.
SENP1 FRET inh – human SENP1 catalytic domain inhibitors, primary screen, biochemical, FRET, uHTS; recombinant SENP1 catalytic domain, CyPet-SUMO1-YPet FRET cleavage; Sentrin-specific protease 1 (Homo sapiens), Q9P0U3; 0.21% of 360,000 active; AID 624204, 2012; inhibition, % at 10 µM;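 active = inhibition at least 30% at 10 µM, raw YFP signal under a set limit, fluorescence ratio 0.5 to 1.5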;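 also: 0% = enzyme with DMSO and 100% = no enzyme wells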
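system = hSENP1 catalytic domain, recombinant | reagent = SFCypet-SUMO1-SFYpet substrate at 25 nM | doses = one dose per compound, 10 µM, 0.5% DMSO | incubation = enzyme reaction for 50 min at room temperature, dark | measured by = FRET, CFP and YFP emission | controls = no-enzyme low, enzyme-DMSO high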
SENP7 inh – SENP7 protease inhibitors, primary screen, biochemical, luminescence, uHTS; inhibition, % at 5 µM; AID 434973, 2010; 1.5% of 330,000 active; recombinant SENP7, Z-RLRGG-aminoluciferin luminescence, 40 min; Sentrin-specific protease 7 (Homo sapiens), Q9BQF6;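 active = inhibition above about 50% at the single test dose, limit read from the data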;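 also: plate controls were DMSO with enzyme for no effect and no enzyme buffer wells for full effect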
Target sequence (Q9BQF6 706-1050 limits assumed): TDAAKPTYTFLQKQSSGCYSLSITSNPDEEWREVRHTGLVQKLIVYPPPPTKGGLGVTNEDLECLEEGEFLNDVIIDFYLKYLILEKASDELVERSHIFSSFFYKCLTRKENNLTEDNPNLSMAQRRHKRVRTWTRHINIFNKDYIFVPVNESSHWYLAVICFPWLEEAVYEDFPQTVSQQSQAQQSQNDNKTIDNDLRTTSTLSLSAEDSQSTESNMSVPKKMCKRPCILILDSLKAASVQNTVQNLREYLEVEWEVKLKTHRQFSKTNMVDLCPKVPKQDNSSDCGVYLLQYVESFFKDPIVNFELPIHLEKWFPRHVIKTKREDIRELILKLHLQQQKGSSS
NRP1-CendR mod – modulators of CendR peptide binding to NRP-1, primary screen, biochemical, fluorescence polarization, uHTS; inhibition, % at 25 µM; FAM-RPARPAR peptide binding to NRP-1; 0.85% of 360,000 active; Neuropilin-1 (Homo sapiens), O14786;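 active = inhibition or corrected inhibition above about 18%, plus a signal ratio from 0.5 to 1.5, limit read from the data, passing the limit was not always enough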
SENP6 inh – SENP6 protease inhibitors, primary screen, biochemical, luminescence, uHTS | Sentrin-specific protease 6 (Homo sapiens), Q9GZR1 | Recombinant SENP6 catalytic domain, aminoluciferin luminescence | inhibition, % at 10 µM | 1.8% of 330,000 active | AID 2599, 2010;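 active = inhibition above about 50% at the single tested dose, limit read from the data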;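 also: plate controls were DMSO wells with enzyme for no effect and DMSO wells lacking enzyme for full effect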
SENP8 block-1 – SENP8 protease inhibitors, primary screen, biochemical, luminescence. AID 2540, 2010. inhibition, % at 10 µM. 1.2% of 330,000 active. Sentrin-specific protease 8 (Homo sapiens), Q96LD8. purified SENP8, Z-RLRGG-aminoluciferin cleavage; in the data active = inhibition above about 50%
SENP8 block-2 – human SENP8 protease inhibitors, primary screen, biochemical, fluorescence, Nedd8 protein substrate, uHTS | inhibition, % at 20 µM | recombinant SENP8 | 0.64% of 360,000 active | AID 602440, 2012 | Sentrin-specific protease 8 (Homo sapiens), Q96LD8; in the data active = inhibition mostly above about 40%, no sharp cut-off; inactive = mostly below about 27%
SENP8 conf – SENP8 protease inhibitors, retest, confirmation, biochemical, luminescence, single concentration; shares compounds with SENP7 inh; Recombinant SENP8, Z-RLRGG-aminoluciferin luminescence, 60 min; inhibition, % at 12.5 µM; 40% of 6,200 active; AID 488912, 2010;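 active = mean inhibition across replicates above about 50%, limit read from the data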
SENP6 conf – SENP6 protease inhibitors, confirmation, biochemical, luminescence, single concentration; shares compounds with SENP7 inh; recombinant SENP6, Z-RLRGG-aminoluciferin luminescence; inhibition, % at 12.5 µM; 58% of 6,200 active; AID 488915, 2010
SENP7 conf – SENP7 protease inhibitors, retest, confirmation, biochemical, luminescence, single concentration; recombinant SENP7, Z-RLRGG-aminoluciferin luminescence, 40 min; shares compounds with SENP7 inh; inhibition, % at 12.5 µM; 69% of 6,200 active
Casp3 select – caspase-3 protease inhibitors, confirmation, selectivity assay for SENP inhibitor project, biochemical, single concentration; shares compounds with SENP7 inh; purified caspase-3, Z-DEVD-aminoluciferin luminescence, 60 min; inhibition, % at 12.5 µM; 60% of 6,200 active;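 active = mean inhibition above about 50%, limit read from the data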;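 also: plate controls were enzyme with DMSO for no effect and wells without caspase-3 for full effect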
Target sequence (P42574 28-227 limits assumed): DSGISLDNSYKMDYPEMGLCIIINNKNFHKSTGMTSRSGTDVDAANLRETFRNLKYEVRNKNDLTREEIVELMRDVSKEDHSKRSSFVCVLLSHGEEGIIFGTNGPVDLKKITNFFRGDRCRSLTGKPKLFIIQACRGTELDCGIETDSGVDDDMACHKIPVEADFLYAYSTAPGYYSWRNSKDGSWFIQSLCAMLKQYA
Luc interf – luminescence interference (SENP counter-screen) | shares compounds with SENP7 inh | Pre-incubated SENP8/Z-RLRGG-aminoluciferin, luciferase luminescence interference | inhibition, % at 12.5 µM | 39% of 6,200 active | AID 488919;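 active = mean inhibition above about 50% when retested at one dose, limit read from the data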;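 also: plate controls were DMSO wells with completed reaction for no effect and substrate without enzyme for full effect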
* hit, by the source's call; x = not tested or not shown.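 The calls were made as follows, unless noted: active = mean inhibition above about 50% in the one-dose retest (limit read from the data); inactive = the rest.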

SMILES	SENP1 FRET inh	SENP7 inh	NRP1-CendR mod	SENP6 inh	SENP8 block-1	SENP8 block-2	SENP8 conf	SENP6 conf	SENP7 conf	Casp3 select	Luc interf
CC(=O)Nc1ccc(S(=O)(=O)NCCSc2ccccn2)cc1	2.4	-6.7	19.3	-10.0	-6.2	13.2	x	x	x	x	x
Cn1c(NCC2CCCCC2)nc2cc(-c3ccsc3)sc2c1=O	-0.7	x	-8.8	x	x	-95.3	x	x	x	x	x
O=c1nc2c(-c3ccccc3F)n[nH]n2c2ccccc12	-79.8	90.0*	11.7	85.3*	90.2*	-271.6	79.4*	92.3*	99.8*	92.8*	53.2*
CCCNC(=O)C1(C)CCN(Cc2ccc(C(=O)OCC)cc2)C1 (configuration not stated)	-0.1	x	-17.8	x	x	16.1	x	x	x	x	x
O=Nc1c(-c2c(O)[nH]c3cc(Br)ccc23)[nH]c2ccccc12	1.8	52.7*	-18.9	54.2*	8.5	19.5	17.0	35.5	78.6*	21.5	4.0
Cc1[nH]n(C(N)=S)c(=O)c1N=Nc1cc(-c2ccc(Br)cc2)[nH]n1	-0.7	17.8	-16.7	68.9*	55.1*	30.5	-7.0	1.0	-5.9	-4.2	12.4
CC(=O)c1cc2ccc(O)cc2oc1=O	-33.8	18.4	13.4	13.6	4.2	-422.3	x	x	x	x	x
O=C(Nc1nc(-c2ccco2)c(-c2ccco2)s1)c1cnccn1	x	-21.1	x	-115.1	-10.0	x	x	x	x	x	x
COc1ccc(C2c3ccc(O)cc3Oc3ncn4nc(-c5ccncc5)nc4c32)cc1OC (configuration not stated)	-22.4	-1.8	-21.4	67.0*	7.6	8.4	11.8	7.9	5.3	1.7	-2.7
COc1ccc(-c2csc(-n3cccn3)n2)cc1	1.2	80.3*	-10.8	81.4*	72.4*	8.6	10.5	78.7*	96.2*	65.3*	68.6*
COc1cc(CNC(=O)C2CC2)ccc1OCc1ccccc1	0.6	48.2	9.9	54.7*	35.9	2.0	43.3	39.9	77.6*	75.8*	39.3
CCc1nc2ccc(C(=O)NC3CCN(Cc4ccccc4)CC3)cn2c1N(CC)Cc1cccc(Br)c1	-48.0	x	1.0	x	x	-15.5	x	x	x	x	x
COc1ccc(/C(C)=N/OCC(=O)Nc2nc3ccccc3s2)cc1OC	-20.6	30.4	-14.7	52.8*	36.2	0.2	40.5	33.5	63.9*	20.7	33.8
Cc1cccc(-c2nc3sc(C)cc3c(=O)o2)c1	0.5	-5.4	-2.3	5.0	-1.2	-71.1	x	x	x	x	x
CCC(C)NC(=O)[C@H]1N2C(=O)c3c(ccc(OC)c3OC)C2SC1(C)C (some centres not stated)	-2.7	5.2	-0.2	2.8	1.0	-69.4	x	x	x	x	x
CCOc1cc(/C=N/NC(=O)C(N)=O)cc(Br)c1O	0.4	-0.9	3.8	-3.5	4.9	9.6	x	x	x	x	x
CC(NS(=O)(=O)c1ccc(Br)cc1F)[C@H](O)c1ccccc1 (some centres not stated)	1.0	x	-1.4	x	x	0.5	x	x	x	x	x
COc1cc(/C=N/O)ccc1OCc1ccc(C(=O)O)cc1	-1.6	100.3*	-4.8	97.2*	96.0*	15.1	97.4*	100.5*	103.7*	97.9*	98.8*
O=C(O)c1ccc(/C=N/Nc2ccc(F)cc2F)cc1	-18.3	98.5*	-6.3	100.6*	95.5*	-53.6	99.4*	100.1*	103.1*	98.4*	99.0*
Clc1nc2c(ccc3ccccc32)[nH]1	1.9	-0.2	-14.2	-14.1	-4.9	17.8	x	x	x	x	x
CC(C)c1ccccc1NC(=O)Nc1nnc([C@@H]2C[C@H](O)[C@@H](CO)O2)s1	-1.7	x	-2.5	x	x	6.3	x	x	x	x	x
O=c1c2ccccc2nnn1COc1cccc(Cl)c1	1.6	35.0	10.4	57.5*	35.9	3.8	14.3	57.9*	48.0	49.4	1.7
COCCCNC(=O)CN(c1cc(Cl)ccc1OC)S(=O)(=O)c1ccc(C)c([N+](=O)[O-])c1	-0.6	-6.1	-19.1	72.7*	-10.0	16.7	5.9	3.4	-10.1	-5.1	-2.5
CCCNC(=O)C1(C)CCN(Cc2ccc(-c3ccccc3)o2)C1 (configuration not stated)	-7.2	x	-21.3	x	x	-21.8	x	x	x	x	x
C[C@@H]1CN([C@@H](C)CO)S(=O)(=O)c2ccc(Br)cc2O[C@H]1CN(C)C(=O)c1ccncc1	0.1	x	-2.8	x	x	17.2	x	x	x	x	x
O=C(CC(SCc1ccco1)c1ccc(O)cc1)c1cccs1 (configuration not stated)	11.8	58.1*	-3.9	88.9*	88.0*	-3.9	92.9*	91.1*	95.4*	46.2	86.7*
CCCCCNC(=O)C(c1ccc(C(F)(F)F)cc1)n1c(=O)c(-c2ccco2)nc2ccccc21 (configuration not stated)	-32.0	x	-24.5	x	x	-446.2	x	x	x	x	x
Cc1cc(C)c2c3c(c(-c4ccccc4)n2n1)c(=O)n(C)c(=O)n3C	6.5	x	6.1	x	x	21.5	x	x	x	x	x
O=C(N/N=C/c1ccc(OC2CSC2)cc1)c1ccccc1	0.4	0.5	0.5	62.4*	51.8*	14.6	6.8	2.6	9.8	25.2	-6.0
O=C(Nc1nc2ccsc2c(=O)s1)c1ccc(F)cc1Cl	-6.5	98.3*	4.0	88.6*	86.0*	-103.9	43.7	52.1*	44.6	51.8*	3.6

Compound activity from PubChem BioAssay.
